Compound activity as filed in PubChem.
This is a sample that favours compounds with a hit; in the whole collection about 5.9% have one here.
T cruzi growth-1 = blocks T. cruzi growth in NIH3T3 culture; T. cruzi beta-gal in NIH3T3, GalScreen luminescence, 90 h; inhibition, % at 8.34 µM; 77,000 tested, 5.9% active; AID 624255;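 active = mean inhibition above about 93%, with at least 55% of replicates each passing it, limit read from the data, passing the limit was not always enough; inconclusive = only one of those two conditions holds; inactive = neither condition holds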
IDH1 R132H inh = inhibitors of human IDH1 R132H | IDH1 R132H reductase, diaphorase/resazurin fluorescence, 60 min | O75874 | inhibition, % at 10 µM | 70,000 tested, 0.18% active; in the data active = inhibition above about 34%; inconclusive = no clear call, values can overlap the other calls; inactive = below about 11%;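 note: 0% = DMSO and 100% = no enzyme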
Pf Dd2 inh = P. falciparum Dd2 growth inhibition. SYBR Green, 72 h; stronger effect = lower value. activity change, % at 10 µM. 94,000 tested, 2.3% active; in the data active = activity change below about -80%; inconclusive = no clear call, values can overlap the other calls
GASC1 inh = blocks human GASC-1 (KDM4C) demethylase activity | GST-KDM4C 2-372, H3K9me3 peptide, LANCE TR-FRET | inhibition, % at 12.5 µM | 96,000 tested, 0.15% active | AID 720574;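 active = mean replicate inhibition above about 25%, with at least 55% of replicates also reaching it, limit read from the data, passing the limit was not always enough; inconclusive = only one of those two conditions met; inactive = neither condition met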
Target sequence (Q9H3R0 2-372 limits assumed): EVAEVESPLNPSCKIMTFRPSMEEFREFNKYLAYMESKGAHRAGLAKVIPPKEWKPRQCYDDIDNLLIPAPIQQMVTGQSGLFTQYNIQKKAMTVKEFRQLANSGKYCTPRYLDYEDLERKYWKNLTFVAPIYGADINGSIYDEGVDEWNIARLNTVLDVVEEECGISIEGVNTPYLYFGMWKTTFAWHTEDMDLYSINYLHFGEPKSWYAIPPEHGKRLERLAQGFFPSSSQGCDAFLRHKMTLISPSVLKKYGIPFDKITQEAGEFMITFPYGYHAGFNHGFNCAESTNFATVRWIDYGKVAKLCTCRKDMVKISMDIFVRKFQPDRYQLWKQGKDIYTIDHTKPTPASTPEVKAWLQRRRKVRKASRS
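reagent = H3K9me3 peptide substrate, Fe(II), 2-oxoglutarate | system = GST-tagged GASC-1 (JMJD2C) catalytic fragment, aa 2-372 | amount = enzyme final amount 10 nM | read-out = Fall in 671/618 emission ratio as inhibition | medium = HEPES buffer, pH 7.5, plus ascorbate | schedule = 30 min reaction, 60 min detection, RT | measured by = LANCE TR-FRET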
T cruzi growth-2 = inhibitors of T. cruzi proliferation | shares compounds with T cruzi growth-1 | T. cruzi beta-gal in NIH3T3, GalScreen luminescence, 90 h | inhibition, % at 8.35 µM | 5,600 tested, 72% active | AID 651739;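 active = mean replicate inhibition above about 95% and at least 55% of replicates individually reaching it, limit read from the data; inconclusive = only one of the two criteria is met; inactive = neither criterion is met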
T cruzi growth-3 = inhibitors of T. cruzi proliferation; shares compounds with T cruzi growth-1; T. cruzi beta-gal in NIH3T3, GalScreen luminescence, 90 h; inhibition, % at 2.09 µM; 5,600 tested, 21% active; AID 651740;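 active = mean inhibition above about 95%, with at least 55% of replicates also reaching it, limit read from the data; inconclusive = meets just one of the two conditions; inactive = meets neither condition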;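 note: plate controls were neutral control median for no effect and positive control median for full effect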
3T3 cytotox = cytotoxicity in mouse NIH/3T3 fibroblasts | NIH/3T3 viability, CellTiter-Glo ATP luminescence, 90 h | AID 651742 | cytotoxicity (signal decrease), % at 8.35 µM | shares compounds with T cruzi growth-1 | 5,600 tested, 14% active;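 active = mean signal decrease across replicates above about 35% based on untreated-well scatter, with enough replicates individually passing, limit read from the data; inconclusive = no rule stated though some were filed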;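 note: 0% = median of neutral control wells and 100% = median of positive control wells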
NIH3T3 tox 2 = NIH/3T3 (mouse) viability loss. inhibition, % at 24.9 µM. 5,600 tested, 56% active. NIH/3T3 viability, CellTiter-Glo ATP luminescence, 90 h. shares compounds with T cruzi growth-1. AID 651744;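 active = mean loss of cell viability signal at or above a set limit, and enough replicates individually reaching it; inconclusive = meets only the mean limit or only the replicate share; inactive = meets neither condition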;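 note: 0% = median of neutral control wells and 100% = median of positive control wells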
* marks the source's active call; other numbers are inactive results; ? = inconclusive; . = no result shown; ! = not active in a repeat.

SMILES	T cruzi growth-1	IDH1 R132H inh	Pf Dd2 inh	GASC1 inh	T cruzi growth-2	T cruzi growth-3	3T3 cytotox	NIH3T3 tox 2
COc1ccccc1-c1ccc([C@@H]2[C@@H](C#N)N(C(=O)C3CCC3)[C@@H]2CO)cc1	98.4*	.	11.4	-1.3	83.1	18.5	-2.7	1.1
COc1ccc(C2Oc3cc(OC)ccc3CC2O)cc1 (stereo not given)	.	-0.2	.	.	.	.	.	.
COc1ccc(S(=O)(=O)Nc2ccc3c(c2)C(=O)N([C@@H](C)CO)C[C@@H](C)[C@@H](CN(C)S(=O)(=O)c2ccc(F)cc2)OCCCC[C@@H](C)O3)cc1	79.4	0.9	-41.7	-0.6	.	.	.	.
OC[C@@H]1[C@H](c2ccc(C#CC3(O)CCCC3)cc2)[C@@H]2CN(Cc3cccnc3)CCCCN12	101.2*	.	-4.2	-0.2	107.5*	91.1	18.7	22.9
CCCC#Cc1ccc2c(c1)O[C@H](CN(C)C(=O)c1ccccc1)[C@H](C)CN([C@H](C)CO)S2(=O)=O	98.5*	-0.2	-66.1	0.5	107.3*	80.8	-2.8	58.4*
CC(C)NC(=O)N1CCCCN2[C@H](CO)[C@H](c3ccc(C4=CCCC4)cc3)[C@@H]2C1	117.0*	.	18.4	2.0	113.2*	105.9*	7.5	-8.2
Cc1ccc(S(=O)(=O)N(C)C[C@H]2OCc3ccccc3-c3c(n(C)c4ccccc34)C(=O)N([C@H](C)CO)C[C@H]2C)cc1	61.6	-2.4	-7.9	1.5	.	.	.	.
CN(C)C(=O)c1cccc(-c2ccc3c(c2)[C@H]2[C@H](CCN2C(=O)C2CCOCC2)[C@@H](CO)N3)c1	?	.	7.0	-0.1	98.6*	31.5	-39.3	-8.9
C[C@H](CO)N1C[C@H](C)[C@@H](CN(C)Cc2ccccn2)Oc2cc(-c3ccncc3)ccc2S1(=O)=O	109.2*	0.2	-50.1	2.5	98.7*	105.5*	55.3*	88.2*
O=C(NCc1ccco1)c1cnn2c(C(F)F)cc(C3CC3)nc12	.	-0.1	.	.	.	.	.	.
CCCC#Cc1ccc2c(c1)O[C@@H](CN(C)C(=O)c1ccccc1)[C@H](C)CN([C@@H](C)CO)S2(=O)=O	95.7*	0.5	-57.7	0.0	101.7*	73.0	32.2	62.2*
Cc1ccc(S(=O)(=O)N(C)C[C@@H]2OCCCC[C@H](C)Oc3ccc(NS(=O)(=O)c4ccc(Cl)cc4)cc3C(=O)N([C@H](C)CO)C[C@H]2C)cc1	91.4	-1.6	-50.3	0.8	.	.	.	.
C[C@@H]1CN([C@H](C)CO)S(=O)(=O)c2ccc(/C=C/c3ccccc3)cc2O[C@H]1CN(C)C(=O)Nc1ccc(F)cc1	125.5*	0.6	-81.7*	1.6	108.7*	95.0	44.5*	89.4*
OC[C@@H]1[C@@H](c2ccc(/C=C/c3ccccc3)cc2)[C@H]2CN(Cc3cccnc3)CCCCN12	86.5	.	-75.8	-0.6	.	.	.	.
CCCC#Cc1ccc2c(c1)O[C@@H](CN(C)Cc1ccccn1)[C@H](C)CN([C@@H](C)CO)S2(=O)=O	107.4*	0.3	.	13.8	95.7*	90.2	64.4*	92.8*
C[C@H]1CCCCO[C@@H](CN(C)C(=O)Nc2ccccc2)[C@@H](C)CN([C@@H](C)CO)C(=O)c2cc(NC(=O)NC3CCCCC3)ccc2O1	97.8*	.	-21.4	-0.4	?	13.8	-9.5	-14.4
COc1ccc(C#Cc2cnc3c(c2)C(=O)N([C@@H](C)CO)C[C@@H](C)[C@@H](CN(C)C(=O)Nc2cccc(OC)c2)O3)cc1	?	.	-43.1	-8.8	108.8*	73.4	4.8	13.9
OC[C@@H]1[C@@H](c2ccc(-c3ccccc3F)cc2)[C@H]2CN(Cc3cncnc3)CCCCN12	46.0	.	-13.0	-0.4	.	.	.	.
O=C(C[C@@H]1CC[C@H]2[C@@H](COC[C@@H](O)CN2Cc2ccc(Oc3ccccc3)cc2)O1)Nc1nccs1	116.6*	.	-58.0	1.0	101.2*	55.1	24.1	97.4*
O=C(CSc1nnc(-c2ccncc2)o1)c1cc2ccccc2oc1=O	.	0.5	.	.	.	.	.	.
C[C@@H]1CCCCO[C@@H](CN(C)S(=O)(=O)c2ccc(Cl)cc2)[C@@H](C)CN([C@H](C)CO)C(=O)c2cc(NS(=O)(=O)c3ccc(Cl)cc3)ccc2O1	73.5	-0.5	-23.8	-0.8	.	.	.	.
CC(C)C#Cc1ccc([C@@H]2[C@@H](C#N)N(C(=O)C3CC3)[C@H]2CO)cc1	44.3	.	-9.0	-1.5	.	.	.	.
COc1ccccc1CNC(=O)C[C@@H]1C[C@@H]2c3cc(NC(=O)NC4CCCC4)ccc3O[C@@H]2[C@@H](CO)O1	111.3*	-3.4	-7.5	-0.5	84.9	1.4	-20.9	-1.0
CC(C)CC#Cc1cnc2c(c1)C(=O)N([C@@H](C)CO)C[C@@H](C)[C@H](CN(C)Cc1ccc(F)cc1)O2	?	0.1	-50.5	4.9	103.7*	32.5	24.7	104.6*
Cc1ccc(-c2ccc3c(c2)O[C@@H](CN(C)Cc2ccncc2)[C@@H](C)CN([C@@H](C)CO)S3(=O)=O)cc1	120.2*	1.8	-66.2	-0.9	92.5	91.3	63.8*	90.3*
SMILES	T cruzi growth-1	IDH1 R132H inh	Pf Dd2 inh	GASC1 inh	T cruzi growth-2	T cruzi growth-3	3T3 cytotox	NIH3T3 tox 2
C[C@H](CO)N1C[C@H](C)[C@H](CN(C)S(=O)(=O)c2cccc(F)c2)Oc2ncc(C#Cc3ccc(C(F)(F)F)cc3)cc2C1=O	?	-3.9	-79.4	-0.4	101.4*	109.3*	25.0	36.3*
CCCC#Cc1ccc2c(c1)O[C@H](CN(C)Cc1ccc3c(c1)OCO3)[C@H](C)CN([C@H](C)CO)S2(=O)=O	129.8*	-1.0	?	.	100.2*	109.5*	6.2	104.3*
C[C@@H]1CN([C@H](C)CO)S(=O)(=O)c2ccc(C#CC3CC3)cc2O[C@@H]1CN(C)C(=O)Nc1cc(F)ccc1F	104.5*	-0.6	-32.2	-1.2	108.7*	54.8	-15.3	-0.8
CN(C)C(=O)c1ccc(-c2ccc3c(c2)[C@@H]2[C@@H](CCN2C(=O)c2ccc4c(c2)OCO4)[C@H](CO)N3)cc1	?	.	-8.9	1.6	103.8*	77.3	-25.6	-6.0
C[C@@H]1CN([C@H](C)CO)S(=O)(=O)c2ccc(C3=CCCCC3)cc2O[C@H]1CN(C)Cc1ccccc1	118.7*	-0.1	-52.6	-2.7	87.4	101.1*	78.3*	105.8*
C=CCNC(=O)[C@H]1[C@@H]2C(=O)O[C@@H](c3ccccc3)[C@@H](c3ccccc3)N2[C@@H](c2ccccc2OCCO)[C@]12C(=O)N(C(=O)OCCOC)c1ccc(C#CC3=CCCCC3)cc12	.	0.3	.	.	.	.	.	.
C[C@H](CO)N1C[C@H](C)[C@H](CN(C)Cc2ccc3c(c2)OCO3)Oc2cc(C#CCN(C)C)ccc2S1(=O)=O	76.4	0.0	?	0.5	.	.	.	.
